High-throughput results (PubChem BioAssay)
Sampled rows, rich in hits. Any-hit rate of the full collection: about 1.3%.
Diaphorase inh – diaphorase inhibition or chemical oxidation counter-screen; diaphorase resazurin-to-resorufin fluorescence, NADH, 16 min; bacterial (C. kluyveri) enzyme, not human; 190,000 tested, 0.69% active; AID 1217; inhibition, % at 20 µM;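 active = primary screen inhibition at 20 µM above a set limit, cut at about 50% in these data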
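Test system: bacterial diaphorase enzyme (C. kluyveri); Quantity: 0.14 U/mL diaphorase, enzyme working solution; Times: reaction incubation of 16 min at room temperature; Measured by: fluorescence of resorufin formed from resazurin, Ex 544/Em 590 nm; Benchmarks: positive control minus NADH, DMSO neutral control.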
TbHK1 inh – T. brucei hexokinase 1 inhibition. AID 1430. inhibition, % at 10 µM. 220,000 tested, 0.11% active. recombinant TbHK1, G6PDH-coupled NADH A340;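 active = inhibition of 50% or more in the single-dose primary screen; inactive = inhibition below 50%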
HKDC1 inhibitor – blocks human hexokinase HKDC1 activity. Q2TB90. 340,000 tested, 0.16% active. AID 493160. inhibition, % at 20 µM. recombinant HKDC1, G6PDH/diaphorase resazurin coupled fluorescence;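 active = inhibition above about 35% when tested at 20 µM, limit read from the data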
Target sequence (Q2TB90 whole entry, looked up): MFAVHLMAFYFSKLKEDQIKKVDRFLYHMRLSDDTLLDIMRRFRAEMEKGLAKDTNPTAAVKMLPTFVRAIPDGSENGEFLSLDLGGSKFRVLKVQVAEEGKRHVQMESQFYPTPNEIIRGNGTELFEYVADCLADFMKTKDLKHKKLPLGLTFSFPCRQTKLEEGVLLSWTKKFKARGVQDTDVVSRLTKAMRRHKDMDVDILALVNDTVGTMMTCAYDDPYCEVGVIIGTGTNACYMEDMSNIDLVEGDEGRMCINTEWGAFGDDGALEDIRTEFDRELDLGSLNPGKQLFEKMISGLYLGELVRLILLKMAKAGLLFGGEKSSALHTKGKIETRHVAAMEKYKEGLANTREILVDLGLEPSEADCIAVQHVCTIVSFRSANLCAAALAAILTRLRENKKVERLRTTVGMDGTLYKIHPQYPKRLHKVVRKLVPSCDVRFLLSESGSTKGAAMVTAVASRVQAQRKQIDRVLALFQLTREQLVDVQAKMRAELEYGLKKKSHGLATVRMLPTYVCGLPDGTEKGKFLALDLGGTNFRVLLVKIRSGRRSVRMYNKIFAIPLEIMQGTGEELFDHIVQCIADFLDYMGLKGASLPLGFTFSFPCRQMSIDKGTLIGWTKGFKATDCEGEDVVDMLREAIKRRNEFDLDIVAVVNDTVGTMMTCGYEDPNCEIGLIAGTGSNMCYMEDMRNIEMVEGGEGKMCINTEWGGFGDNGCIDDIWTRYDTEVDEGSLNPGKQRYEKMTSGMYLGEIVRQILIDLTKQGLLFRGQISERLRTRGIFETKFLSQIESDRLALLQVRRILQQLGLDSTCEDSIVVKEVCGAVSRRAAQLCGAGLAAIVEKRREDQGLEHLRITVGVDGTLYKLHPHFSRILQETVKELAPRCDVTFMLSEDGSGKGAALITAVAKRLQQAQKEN
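test system = in-house recombinant HK5 (HKDC1) enzyme | amount = HKDC1 at 5 µg/mL | control set = DMSO-enzyme wells negative, buffer-substituted wells positive | compound = one dose of 20 µM, 1% DMSO | schedule = reaction time 90 min, room temperature, protected from light | technique = resorufin fluorescence at 613 nm | reagent = glucose with 1 mM ATP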
Diaphorase act – activates diaphorase or chemically reduces, flagging diaphorase assay artifacts. activation factor at 20 µM. 190,000 tested, 0.005% active. Diaphorase/resazurin coupled assay, resorufin fluorescence, 16 min; hits give high values; 1 = vehicle wells, 0 = NADH-free wells. AID 1229;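 active = diaphorase activity raised at least twofold by the compound at 20 µM; inactive = activation factor below 2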
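Test system: Clostridium kluyveri diaphorase, purified enzyme; input: enzyme 0.07 U/mL final; buffer or medium: 50 mM HEPES pH 7.4 with 4.542 mM MgCl2, 0.005% Tween 20; also added: 0.114 mM NADH and 0.1 mM resazurin, final amounts; schedule: 16 min enzyme reaction, ambient temperature; technique: fluorescence of resorufin, 544 nm excitation, 590 nm emission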
PfG6PD inh – PfG6PD (Plasmodium falciparum) enzyme inhibition | PfGluPho enzyme, NADPH resazurin-diaphorase fluorescence | inhibition, % at 20 µM | 350,000 tested, 0.78% active | AID 504690;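 active = inhibition reaching at least a set limit at 20 µM in the primary screen, cut at about 59% in these data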
G6PDH CS – L. mesenteroides G6PDH inhibition counter-screen. inhibition, % at 5 µM. Purified L. mesenteroides G6PDH, diaphorase/resazurin coupled fluorescence, 45 min. AID 1020. 200,000 tested, 0.12% active; in the data active = inhibition above about 50%
Numbers stand for hits; n = inactive; x = no result given.

SMILES	Diaphorase inh	TbHK1 inh	HKDC1 inhibitor	Diaphorase act	PfG6PD inh	G6PDH CS
COc1ccc(N2CCN(C(=O)c3ccccc3NS(=O)(=O)c3ccc(C)cc3)CC2)cc1	x	x	n	x	n	x
Cc1c(Cl)sn(-c2ccc(Cl)cc2)c1=O	n	n	n	n	106.3	n
CC1(/[N+]([O-])=C\c2ccccc2F)CCCCC1=O (stereo not given)	x	n	n	x	n	x
O=C(c1ccccc1)c1coc2c1C(=O)c1ccccc1C2=O	n	n	n	n	n	52.6
CCN(CC)S(=O)(=O)c1cc(NC(=O)C2CC(=O)N(Cc3ccccc3)C2)ccc1Cl (stereo not given)	x	x	n	x	n	x
c1coc(-c2nc3ccccc3nc2-c2ccco2)c1	80.3	n	n	n	n	n
COc1cccc(S(=O)(=O)N(C)C[C@@H]2Oc3ncc(C#CCN(C)C)cc3C(=O)N([C@H](C)CO)C[C@H]2C)c1	x	x	x	x	n	x
COc1cc(CN2CCC(C(=O)NC3CCCC3)CC2)cc(OC)c1O	n	n	n	n	n	53.3
CC(C)c1nc2sc3c(NCc4ccco4)ncnc3c2c2c1COC(C)(C)C2	103.7	n	n	n	n	n
C=CCN1C=C2C(=O)C(C)(OC(=O)CCC(=O)OC)C(=O)C=C2C=C1C1CC1 (stereo not given)	x	n	n	x	n	x
COc1ccc(C(=O)CNc2ccc3ccccc3c2)cc1	62.9	n	n	n	n	n
COc1cc2c(cc1NC(=O)CSc1ccc(C)cc1)oc1ccccc12	n	n	n	n	n	n
CSc1nc(NCc2ccco2)c2sc3nc(C(C)C)c4c(c3c2n1)CC(C)(C)OC4	86.2	n	n	n	n	n
COc1cccc(CN2CC(C(=O)NCCOc3ccccc3)CCC2=O)c1 (stereo not given)	x	x	n	x	n	x
CCCCCCNC(=O)N[C@@H](C(=O)NCCC[C@H]1CN2C(=NC[C@@H]2Cc2ccccc2)N1CCc1cccc(OC)c1)C(C)C	x	n	n	x	64.5	x
COc1cccc(NC(=O)C(OC(=O)c2ccc([N+](=O)[O-])o2)c2ccccc2)c1 (stereo not given)	n	n	n	n	n	n
O=C(NCCOc1ccc(Cl)cc1)C(=O)NCC1CCCO1 (stereo not given)	51	n	n	n	n	n
COCCCn1c(=S)[nH]c2c(sc3ccccc32)c1=O	64.0	n	n	n	n	n
CC(C)N(CC#CCC(O)(c1ccccc1)C1CCCC1)CCO (stereo not given)	60.4	n	n	n	n	n
Cc1ccc(-n2sc3ccccc3c2=O)cc1S(=O)(=O)N1CCCCC1	n	92.5	n	n	127.0	n
Cc1cc(C)c(C#N)c(SCc2[nH]nc3c2C(c2ccc(F)cc2)C(C#N)=C(N)O3)n1 (stereo not given)	n	n	n	n	n	n
Cn1cc2ccc(N)cc2n1	70	n	n	n	n	54
COc1ccccc1NC(=O)c1cc(C)nc2ccccc12	63.0	n	n	n	n	n
COc1ccc(OCc2nc3ccccc3[nH]2)cc1	n	n	n	n	n	n
COc1ccccc1N1CCN(C2CCCN(Cc3cc(F)cc(F)c3)C2)CC1 (stereo not given)	x	x	n	x	n	x
SMILES	Diaphorase inh	TbHK1 inh	HKDC1 inhibitor	Diaphorase act	PfG6PD inh	G6PDH CS
CC(C)CCSc1cc(NCCO)c([N+](=O)[O-])c2nonc12	80	n	n	n	n	n
CC1(C)Cc2c(cnn2-c2cccc(F)c2)C(NC(=O)c2ccc[n+]([O-])c2)C1 (stereo not given)	x	x	n	x	n	x
Cc1ccc2cc(CCNC(=O)c3ccc(C)c([N+](=O)[O-])c3)c(=O)[nH]c2c1	59.4	n	n	n	n	n
COc1cccc(-c2c(C(=O)N/N=C/c3sccc3C)nnn2-c2nonc2N)c1	x	x	n	x	91.5	x
Cc1ccc(NC(=O)CC2C(=O)NCCN2C(=O)c2ccc(F)cc2)cc1 (stereo not given)	x	x	n	x	n	x
Cc1cccc(-n2ncc3c(=O)[nH]c(SCC(=O)N4CC(=O)Nc5ccccc54)nc32)c1	x	x	n	x	n	x
COc1ccc(Cc2nc3ccc(C(=O)N(C)CCCN4CCOCC4)cc3o2)cc1	x	x	n	x	n	x
CCNc1ccc(Br)cc(C(=O)/C=C/c2ccc(Cl)cc2Cl)c1=O	54.2	n	n	n	n	n
O=c1oc2ccccc2nc1/C=C(\O)c1ccccc1	x	n	n	x	n	x
NC(CCCCCP(=O)(c1ccccc1)c1ccccc1)C(=O)O (stereo not given)	x	n	n	x	n	x
O=C(Cc1c(F)cccc1Cl)Nc1cccc(S(=O)(=O)NC2=NCCCCC2)c1	x	x	n	x	n	x
Cc1ccc(C(=O)Oc2csc(=S)n2C(=O)c2ccc(C)cc2)cc1	n	n	n	n	60.1	n
O=C(CNc1ccc2ccccc2c1)N/N=C/c1cc2ccccc2nc1Cl	52.4	n	n	n	n	n
COc1ccc(N(CCCN2C(=O)c3cccc4cccc(c34)C2=O)C(=O)c2cccs2)cc1	66.6	n	n	n	n	n
CC1(O)CC(C)(C)C(C#N)C(=O)N1 (stereo not given)	x	x	n	x	n	x
CCC(=O)OCCNc1cc(SCCC(=O)OC)c2nonc2c1[N+](=O)[O-]	71	n	n	n	n	n
CCN(CCO)c1ncnc2c1sc1nc(C(C)C)c3c(c12)CC(C)(C)OC3	63.0	n	n	n	n	n
CN(C)CCCNS(=O)(=O)c1ccc(Oc2ncc(C(F)(F)F)cc2Cl)cc1	n	n	n	n	n	n
CCOc1ccc2nc(NC(=O)CSc3nc(-c4ccccc4)c(C#N)c(=O)[nH]3)sc2c1	59.4	n	n	n	n	n
O=C(CNc1cccc2ccccc12)N/N=C/c1ccc(C(=O)O)cc1	n	n	n	n	n	n
NC(=O)c1cc2ccccc2o/c1=N/NC(=O)c1cccs1	69	n	n	n	n	n
Cc1ccc(C(=O)NNC(=O)c2ccccc2)cc1S(=O)(=O)N1CCCCC1	x	x	n	x	n	x
CC1CCN(CCCn2c(=S)[nH]c3c(sc4ccccc43)c2=O)CC1	58.2	n	n	n	n	n
CC(=O)CC1(O)C(=O)Nc2ccccc21 (stereo not given)	x	n	n	x	n	x
Cc1ccc(NC2=C/C(=N/S(=O)(=O)c3cccs3)c3ccccc3C2=O)cc1	n	n	n	n	n	50.4
CN1CCn2cnc(C(=O)NCCCCCNC(=O)OC(C)(C)C)c2C1=O	x	x	x	x	n	x
